# Experimental data collected from several papers.
# Compare with care: the assays were run in different laboratories.
# Target: Myosin light chain kinase, smooth muscle (MYLK, Homo sapiens, UniProt Q15746)
SMILES,observed,action,technique,cells,concentration,endpoint,value
Cn1c(=O)n(-c2ccc(C(C)(C)C#N)cc2)c2c3cc(-c4cnc5ccccc5c4)ccc3ncc21,enzyme activity,inhibitor,,,10 µM,remaining activity,109%
Nc1ncnc2occ(-c3ccc(NC(=O)Nc4cc(C(F)(F)F)ccc4F)cc3)c12,enzyme activity,inhibitor,,,20 µM,remaining activity,42%
Nc1nc(NC2CCCCC2)sc1C(=O)c1ccccc1,enzyme activity,inhibitor,,,10 µM,remaining activity,44%
C[S+]([O-])c1ccc(-c2nc(-c3ccncc3)c(-c3ccc(F)cc3)[nH]2)cc1 (centres unmarked),cell-free assay,,,,0.5 µM,remaining signal,101%
C[C@H](c1ccc(F)cc1)N(Cc1cccc(C(=O)O)c1)C(=O)c1cnc2ccccc2c1,cell-free assay,,competition with immobilised ligand,,1 µM,remaining binding,76%
Cn1cnc(Br)c1C1=CN(c2ncnc3[nH]cnc23)CCS1,enzyme activity,inhibitor,radiometric,,50 nM,inhibition,33.5%
CC(C)(O)[C@H]1CC[C@H](Nc2ccc3ncc(-c4cccc(C(F)(F)F)c4)n3n2)CC1,enzyme activity,inhibitor,,,1 µM,remaining activity,99.8%
COc1cc(/C=C/C(=O)CC(=O)/C=C/c2ccc(O)c(OC)c2)ccc1O,enzyme activity,inhibitor,,,1 µM,activity vs control,70%
COc1ccc2c(c1)O[C@@H](c1ccc(OC)c(OC)c1)C[C@H]2NC(=O)C1(c2ccc3c(c2)OC(F)(F)O3)CC1,cell-free assay,,competition with immobilised ligand,,1 µM,remaining binding,85%
O=C1NC(=O)c2cc(Nc3ccc(F)cc3)c(Nc3ccc(F)cc3)cc21,cell-free assay,,,,0.5 µM,remaining signal,100%
COc1cc(Nc2cnc(C#N)c(O[C@H](C)CN(C)C)n2)ncc1-c1cnn(C)c1,enzyme activity,inhibitor,radiometric,,10 µM,remaining activity,103%
Oc1ccc(-c2nc(-c3ccncc3)c(-c3ccc(F)cc3)[nH]2)cc1,cell-free assay,,,,0.5 µM,remaining signal,106%
FC(F)c1nc2ccccc2n1-c1nc(N2CCOCC2)nc(N2CCOCC2)n1,enzyme activity,inhibitor,,,10 µM,remaining activity,91%
CC(=O)Nc1c(C(C)=O)c(=O)n(C)c2nc(-c3ccc(Cl)cc3Cl)c(-c3ccc(Cl)cc3)cc12,cell-free assay,,competition with immobilised ligand,,1 µM,remaining binding,100%
Cn1cncc1C1=CN(c2ncnc3[nH]cnc23)CCS1,enzyme activity,inhibitor,radiometric,,50 nM,inhibition,18.2%
Cc1c(NC(=O)c2cc(C(N)=O)nc3cc(F)ccc23)c(C(F)(F)F)nn1Cc1ccc(C#N)cc1,binding,,competition with immobilised ligand,,1 µM,remaining binding,65%
Cn1c2c(Cl)c(Cl)ccc2c2cc(N)[nH]c(=O)c21,thermal stability,,DSF,,10 µM,ΔTm,0.1 °C
Oc1cccc(-c2nc(N3CCOCC3)c3oc4ncccc4c3n2)c1,cell-free assay,,,,0.5 µM,remaining signal,77.1%
C[C@@H]1CCN(c2nccc(-c3cnn4ncccc34)n2)C1,binding,,,,1 µM,remaining binding,92%
CC(C)(C)c1nc2c(s1)c1nc(N)ncc1c1ccc(NS(=O)(=O)c3c(F)cccc3F)c(F)c12,enzyme activity,inhibitor,radiometric,,1 µM,remaining activity,87%
CO[C@H]1CC[C@H](CNc2ccc(S(=O)(=O)NC(=O)c3ccc(N4CCN(CC5=C(c6ccc(Cl)cc6)CC(C)(C)CC5)CC4)cc3Oc3cnc4[nH]ccc4c3)cc2[N+](=O)[O-])CC1,cell-free assay,,competition with immobilised ligand,,1 µM,remaining binding,50%
O=C(Nc1cnn(-c2csc(C(=O)NC3COC3)c2)c1)Nc1c(F)cccc1Cl,enzyme activity,inhibitor,,,5 µM,remaining activity,95.9%
COCCOc1nc(-c2ccc(Cl)nc2)nc2c1CN(C(=O)c1ncn3ccccc13)CC2,cell-free assay,,competition with immobilised ligand,,0.1 µM,remaining binding,70%
CN1CC(Oc2cnc(C#N)cc2-c2ccn3nc(NC(=O)C4CC4)cc3c2)C1,enzyme activity,inhibitor,,,1 µM,inhibition,-19%
Cn1nc(C(=O)NCc2ccc(C(=O)O)cc2)cc1-c1ccc2[nH]ccc2c1,cell-free assay,,competition with immobilised ligand,,0.1 µM,remaining binding,62%
CCN1CCN(Cc2ccc(NC(=O)c3ccc(C)c(Oc4ccnc5[nH]ccc45)c3)cc2C(F)(F)F)CC1,target engagement in cells,inhibitor,chemoproteomics,Huh-7,1 µM,inhibition,-23.4%
